Data reported in ChEMBL document CHEMBL1133544, “Formaldehyde-induced alkylation of a 2'-aminoglucose rebeccamycin derivative to both A.T and G.C base pairs in DNA” (J Med Chem, 2000).
Several values for one entry are separate records, joined by “and”; a condition that tells them apart may be missing. Equal entries are not always repeated.

Key:
[1] = Delta Tm value ( Tmdrug-DNA )-TmDNA ) was obtained for the covalently cross-linked compound in the absence of formaldehyde using calf thymus DNA.; type: ADME; conditions: cattle
Procedure, shortened: (§1)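 Drug added to nucleic acid at the stated drug/DNA ratio with no HCHO, in BPE buffer pH 7.0 (6 mM Na2HPO4, 2 mM NaH2PO4, 1 mM EDTA). DNA or polynucleotide at 20 μM nucleotide. Absorbance read at 260 nm while heating 20–100 °C at 1 °C/min. Tm taken as the midpoint of the hyperchromic transition; ΔTm = Tm(drug–DNA) − Tm(DNA). Duplicate determinations at each drug concentration.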

[2] = Delta Tm value ( Tmdrug-DNA )-TmDNA ) was obtained for the covalently cross-linked compound in the presence of formaldehyde using twice of poly(dA-dT) at 0.05 M; type: ADME
Procedure, shortened: (§2)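 The preformed drug–nucleic acid complex, at the stated drug/DNA ratio, was treated with HCHO before melting. Melting was done in BPE buffer pH 7.0 with 20 μM nucleotide, monitored at 260 nm, heating 20–100 °C at 1 °C/min. Tm is the hyperchromic transition midpoint, and ΔTm is taken relative to free nucleic acid. Each drug concentration was run in duplicate.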

[3] = Delta Tm value ( Tmdrug-DNA )-TmDNA ) was obtained for the covalently cross-linked compound in the presence of formaldehyde using twice of poly(dA-dT) at 0.1 M; type: ADME; procedure, shortened: as §2
[4] = Delta Tm value ( Tmdrug-DNA )-TmDNA ) was obtained for the covalently cross-linked compound in the presence of formaldehyde using twice of poly(dA-dT) at 0.25 M; type: ADME; procedure, shortened: as §2
[5] = Delta Tm value ( Tmdrug-DNA )-TmDNA ) was obtained for the covalently cross-linked compound in the presence of formaldehyde using twice of poly(dA-dT) at 0.5 M; type: ADME; procedure, shortened: as §2
[6] = Delta Tm value ( Tmdrug-DNA )-TmDNA ) was obtained for the covalently cross-linked compound in the presence of formaldehyde using twice of poly(dI-dC) at 0.05 M; type: ADME; procedure, shortened: as §2
[7] = Delta Tm value (Tm(drug-DNA)-Tm(DNA)) was determined for the covalently cross-linked compound in the presence of formaldehyde using calf thymus DNA at 0.05 M; type: ADME; conditions: cattle; procedure, shortened: as §2
[8] = Delta Tm value (Tm(drug-DNA)-Tm(DNA)) was determined for the covalently cross-linked compound in the presence of formaldehyde using twice of poly(dI-dC) at 0.25 M; type: ADME; procedure, shortened: as §2
[9] = Delta Tm value (Tm(drug-DNA)-Tm(DNA)) was obtained for the covalently cross-linked compound in the absence of formaldehyde using twice of poly(dI-dC); type: ADME; procedure, shortened: as §1
[10] = Delta Tm value (Tm(drug-DNA)-Tm(DNA)) was obtained for the covalently cross-linked compound in the absence of formaldehyde using twice of poly(dI-dC) at 0.05 M; type: ADME; procedure, shortened: as §1
[11] = Delta Tm value (Tm(drug-DNA)-Tm(DNA)) was obtained for the covalently cross-linked compound in the absence of formaldehyde using twice of poly(dI-dC) at 0.25 M; type: ADME; procedure, shortened: as §1
Bos taurus [12] = organism: Bos taurus; assay: Delta Tm value ( Tmdrug-DNA )-TmDNA ) was obtained for the covalently cross-linked compound in the absence of formaldehyde using calf thymus DNA at 0.05 M; type: ADME; conditions: cattle; procedure, shortened: as §1
Bos taurus [13] = organism: Bos taurus; assay: Delta Tm value ( Tmdrug-DNA )-TmDNA ) was obtained for the covalently cross-linked compound in the absence of formaldehyde using calf thymus DNA at 0.1 M; type: ADME; conditions: cattle; procedure, shortened: as §1
Bos taurus [14] = organism: Bos taurus; assay: Delta Tm value ( Tmdrug-DNA )-TmDNA ) was obtained for the covalently cross-linked compound in the absence of formaldehyde using calf thymus DNA at 0.25 M; type: ADME; conditions: cattle; procedure, shortened: as §1
Bos taurus [15] = organism: Bos taurus; assay: Delta Tm value ( Tmdrug-DNA )-TmDNA ) was obtained for the covalently cross-linked compound in the absence of formaldehyde using calf thymus DNA at 0.5 M; type: ADME; conditions: cattle; procedure, shortened: as §1
Bos taurus [16] = organism: Bos taurus; assay: Delta Tm value ( Tmdrug-DNA )-TmDNA ) was obtained for the covalently cross-linked compound in the absence of formaldehyde using calf thymus DNA at 1 M; type: ADME; conditions: cattle; procedure, shortened: as §1
Bos taurus [17] = organism: Bos taurus; assay: Delta Tm value ( Tmdrug-DNA )-TmDNA ) was obtained for the covalently cross-linked compound in the presence of formaldehyde using calf thymus DNA at 0.1 M; type: ADME; conditions: cattle; procedure, shortened: as §2
Bos taurus [18] = organism: Bos taurus; assay: Delta Tm value ( Tmdrug-DNA )-TmDNA ) was obtained for the covalently cross-linked compound in the presence of formaldehyde using calf thymus DNA at 0.25 M; type: ADME; conditions: cattle; procedure, shortened: as §2
Bos taurus [19] = organism: Bos taurus; assay: Delta Tm value ( Tmdrug-DNA )-TmDNA ) was obtained for the covalently cross-linked compound in the presence of formaldehyde using calf thymus DNA at 0.5 M; type: ADME; conditions: cattle; procedure, shortened: as §2
Bos taurus [20] = organism: Bos taurus; assay: Delta Tm value ( Tmdrug-DNA )-TmDNA ) was obtained for the covalently cross-linked compound in the presence of formaldehyde using calf thymus DNA at 1 M; type: ADME; conditions: cattle; procedure, shortened: as §2
Bos taurus [21] = organism: Bos taurus; assay: Delta Tm value ( Tmdrug-DNA )-TmDNA ) was obtained for the covalently cross-linked compound in the presence of formaldehyde using calf thymus DNA.; type: ADME; conditions: cattle; procedure, shortened: as §2
[22] = Delta Tm value ( Tmdrug-DNA )-TmDNA ) was obtained for the covalently cross-linked compound in the presence of formaldehyde using poly(dA-dC).poly(dG-dT) at 0.05 M; type: ADME; procedure, shortened: as §2
[23] = Delta Tm value ( Tmdrug-DNA )-TmDNA ) was obtained for the covalently cross-linked compound in the presence of formaldehyde using poly(dA-dC).poly(dG-dT) at 0.1 M; type: ADME; procedure, shortened: as §2
[24] = Delta Tm value ( Tmdrug-DNA )-TmDNA ) was obtained for the covalently cross-linked compound in the presence of formaldehyde using poly(dA-dC).poly(dG-dT) at 0.25 M; type: ADME; procedure, shortened: as §2
[25] = Delta Tm value ( Tmdrug-DNA )-TmDNA ) was obtained for the covalently cross-linked compound in the presence of formaldehyde using twice of poly(dA-dT); type: ADME; procedure, shortened: as §2
[26] = test system: [poly(dA-dT)]2 (synthetic); assay: Delta Tm value ( Tmdrug-DNA )-TmDNA ) was obtained for the covalently cross-linked compound in the absence of formaldehyde using twice of poly(dA-dT); conditions: in vivo
[27] = test system: poly(dA-dC)·poly(dG-dT) (synthetic); assay: Delta Tm value ( Tmdrug-DNA )-TmDNA ) was obtained for the covalently cross-linked compound in the absence of formaldehyde using poly(dA-dC).poly(dG-dT); conditions: in vitro
[28] = test system: poly(dA-dC)·poly(dG-dT) (synthetic); assay: Delta Tm value ( Tmdrug-DNA )-TmDNA ) was obtained for the covalently cross-linked compound in the presence of formaldehyde using poly(dA-dC).poly(dG-dT); conditions: in vitro
[29] = test system: [poly(dA-dT)]2 (synthetic); assay: Delta Tm value ( Tmdrug-DNA )-TmDNA ) was obtained for the covalently cross-linked compound in the absence of formaldehyde using twice of poly(dA-dT) at 0.1 M; conditions: in vivo
[30] = test system: [poly(dA-dT)]2 (synthetic); assay: Delta Tm value ( Tmdrug-DNA )-TmDNA ) was obtained for the covalently cross-linked compound in the absence of formaldehyde using twice of poly(dA-dT) at 0.05 M; conditions: in vivo
[31] = test system: [poly(dA-dT)]2 (synthetic); assay: Delta Tm value ( Tmdrug-DNA )-TmDNA ) was obtained for the covalently cross-linked compound in the absence of formaldehyde using twice of poly(dA-dT) at 0.25 M; conditions: in vivo
[32] = test system: poly(dA-dC)·poly(dG-dT) (synthetic); assay: Delta Tm value ( Tmdrug-DNA )-TmDNA ) was obtained for the covalently cross-linked compound in the absence of formaldehyde using poly(dA-dC).poly(dG-dT) at 0.1 M; conditions: in vitro
[33] = test system: poly(dA-dC)·poly(dG-dT) (synthetic); assay: Delta Tm value ( Tmdrug-DNA )-TmDNA ) was obtained for the covalently cross-linked compound in the absence of formaldehyde using poly(dA-dC).poly(dG-dT) at 0.05 M; conditions: in vitro
[34] = test system: poly(dA-dC)·poly(dG-dT) (synthetic); assay: Delta Tm value ( Tmdrug-DNA )-TmDNA ) was obtained for the covalently cross-linked compound in the absence of formaldehyde using poly(dA-dC).poly(dG-dT) at 0.25 M; conditions: in vitro

With `COC1C(CO)OC(n2c3ccccc3c3c4c(c5c6ccccc6[nH]c5c32)C(=O)N(N)C4=O)C(N)C1O` (centres undefined) the “Delta Tm” value [1] was 0 °C, the “Delta Tm” value [2] was 5.9 °C and the “Delta Tm” value [3] was 11.9 °C. For the same compound, the “Delta Tm” value [4] was 31 °C, the “Delta Tm” value [5] was 50.8 °C and the “Delta Tm” value [6] was 3.1 °C. The “Delta Tm” value [7] was 6 °C, the “Delta Tm” value [8] was 10 °C and the “Delta Tm” value [9] was 0 °C and -1 °C. The “Delta Tm” value [10] was 2 °C, the “Delta Tm” value [11] was 8.9 °C and the “Delta Tm” value (Bos taurus [12]) was 2 °C. For the same compound, the “Delta Tm” value (Bos taurus [13]) was 4 °C, the “Delta Tm” value (Bos taurus [14]) was 6.7 °C and the “Delta Tm” value (Bos taurus [15]) was 6.5 °C. The “Delta Tm” value (Bos taurus [16]) was 6.7 °C, the “Delta Tm” value (Bos taurus [17]) was 11.9 °C and the “Delta Tm” value (Bos taurus [18]) was 22.3 °C. The “Delta Tm” value (Bos taurus [19]) was 26.2 °C, the “Delta Tm” value (Bos taurus [20]) was 28.7 °C and the “Delta Tm” value (Bos taurus [21]) was 0 °C. For the same compound, the “Delta Tm” value [22] was 6.7 °C, the “Delta Tm” value [23] was 12.4 °C and the “Delta Tm” value [24] was 21.2 °C. For the same compound, the “Delta Tm” value [25] was 0 °C, the “Delta Tm” value [26] was 0 °C and the “Delta Tm” value [27] was 0 °C. For the same compound, the “Delta Tm” value [28] was -2 °C, the “Delta Tm” value [29] was 3 °C and the “Delta Tm” value [30] was 2 °C. The “Delta Tm” value [31] was 4.8 °C, the “Delta Tm” value [32] was 1.8 °C and the “Delta Tm” value [33] was 1 °C. The “Delta Tm” value [34] was 2.9 °C.
